# Experimental data: ChEMBL document CHEMBL1821681, “Synthesis and biological evaluation of derivatives of 4-deoxypodophyllotoxin as antitumor agents” (Eur J Med Chem, 2011)
# Tests used:
# A549 [1] = test: Cytotoxicity against human A549 cells after 48 hrs by MTT assay; type: functional, cell-based; details: A549, 48 h
# Summary of the method: (§1)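 Cells kept at 37 °C under 5% CO2, plated and allowed to attach for 24 h, then exposed in quadruplicate wells for 48 h to five saline-dissolved concentrations. IC50 is the mean of three independent experiments.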
# SiHa = test: Cytotoxicity against human SiHa cells after 48 hrs by MTT assay; type: functional, cell-based; summary of the method: as §1
# HeLa = test: Cytotoxicity against human HeLa cells after 48 hrs by MTT assay; type: functional, cell-based; summary of the method: as §1
# A549 [2] = test: Induction of cell cycle arrest in human A549 cells assessed as accumulation at S phase at 0.5 uM after 48 hrs using propidium iodide staining by FACS analysis (reference value: 36.7 %); type: functional
# A549 [3] = test: Induction of cell cycle arrest in human A549 cells assessed as accumulation at sub-G1 phase at 0.5 uM after 48 hrs using propidium iodide staining by FACS analysis (reference value: 21.7 %); type: functional
# A549 [4] = test: Induction of cell cycle arrest in human A549 cells assessed as accumulation at G1 phase at 0.5 uM after 48 hrs using propidium iodide staining by FACS analysis (reference value: 59.9 %); type: functional
# A549 [5] = test: Induction of cell cycle arrest in human A549 cells assessed as accumulation at G1 phase at 0.1 uM after 48 hrs using propidium iodide staining by FACS analysis (reference value: 59.9 %); type: functional
# A549 [6] = test: Induction of cell cycle arrest in human A549 cells assessed as accumulation at sub-G1 phase at 0.1 uM after 48 hrs using propidium iodide staining by FACS analysis (reference value: 21.7 %); type: functional
# A549 [7] = test: Induction of cell cycle arrest in human A549 cells assessed as accumulation at S phase at 0.1 uM after 48 hrs using propidium iodide staining by FACS analysis (reference value: 36.7 %); type: functional
# A549 [8] = test: Induction of cell cycle arrest in human A549 cells assessed as accumulation at G2/M phase at 0.1 uM after 48 hrs using propidium iodide staining by FACS analysis (reference value: 3.2 %); type: functional
Compound,IC50 (A549 [1]) [µM],IC50 (SiHa) [µM],IC50 (HeLa) [µM],Activity (A549 [2]) [%],Activity (A549 [3]) [%],Activity (A549 [4]) [%],Activity (A549 [5]) [%],Activity (A549 [6]) [%],Activity (A549 [7]) [%],Activity (A549 [8]) [%]
COc1cc([C@@H]2c3cc4c(cc3C[C@H]3COC(=O)[C@@H]32)OCO4)cc(OC)c1OC(=O)NCC(=O)N1CCN(C)CC1,3.96,4.97,0.703,,,,,,,
COc1cc([C@@H]2c3cc4c(cc3C[C@H]3COC(=O)[C@@H]32)OCO4)cc(OC)c1OC(=O)NCC(=O)N1CCN(c2ccc(O)cc2)CC1,2.39,4.76,7.01,,,,,,,
COc1cc([C@@H]2c3cc4c(cc3C[C@H]3COC(=O)[C@@H]32)OCO4)cc(OC)c1OC(=O)NCC(=O)N1CCN(C2CCCC2)CC1,1.72,0.135,3.07,,,,,,,
COc1cc([C@@H]2c3cc4c(cc3C[C@H]3COC(=O)[C@@H]32)OCO4)cc(OC)c1OC(=O)N[C@@H](Cc1ccccc1)C(=O)N1CCNCC1,0.0802,0.16,0.433,,,,,,,
COc1cc([C@@H]2c3cc4c(cc3C[C@H]3COC(=O)[C@@H]32)OCO4)cc(OC)c1OC(=O)N[C@@H](CCSC)C(=O)N1CCN(c2ccc([N+](=O)[O-])cc2)CC1,0.183,0.16,0.191,,,,,,,
COc1cc([C@@H]2c3cc4c(cc3C[C@H]3COC(=O)[C@@H]32)OCO4)cc(OC)c1OC(=O)N[C@H](CCSC)C(=O)N1CCNCC1,0.208,0.0839,0.203,,,,,,,
COc1cc([C@@H]2c3cc4c(cc3C[C@H]3COC(=O)[C@@H]32)OCO4)cc(OC)c1O [4'-DEMETHYLDEOXYPODOPHYLLOTOXIN],3.75,2.07,7.43,,,,,,,
COc1cc([C@@H]2c3cc4c(cc3C[C@H]3COC(=O)[C@@H]32)OCO4)cc(OC)c1OC [DESOXYPODOPHYLLOTOXIN],0.47,10.2,36,1.4,13.1,85.5,,,,
COc1cc([C@@H]2c3cc4c(cc3[C@@H](O[C@@H]3O[C@@H]5CO[C@@H](C)O[C@H]5[C@H](O)[C@H]3O)[C@H]3COC(=O)[C@H]23)OCO4)cc(OC)c1O [ETOPOSIDE],14.8,30.7,50.6,,,,26,4.1,59.4,10.5
